# How the values were obtained:
# Aromatase [1] = biological target: T1, Aromatase (Homo sapiens, UniProt P11511); test: Inhibition of Cytochrome P450 19A1 at 0.25 uM
# T1 sequence (P11511 whole entry): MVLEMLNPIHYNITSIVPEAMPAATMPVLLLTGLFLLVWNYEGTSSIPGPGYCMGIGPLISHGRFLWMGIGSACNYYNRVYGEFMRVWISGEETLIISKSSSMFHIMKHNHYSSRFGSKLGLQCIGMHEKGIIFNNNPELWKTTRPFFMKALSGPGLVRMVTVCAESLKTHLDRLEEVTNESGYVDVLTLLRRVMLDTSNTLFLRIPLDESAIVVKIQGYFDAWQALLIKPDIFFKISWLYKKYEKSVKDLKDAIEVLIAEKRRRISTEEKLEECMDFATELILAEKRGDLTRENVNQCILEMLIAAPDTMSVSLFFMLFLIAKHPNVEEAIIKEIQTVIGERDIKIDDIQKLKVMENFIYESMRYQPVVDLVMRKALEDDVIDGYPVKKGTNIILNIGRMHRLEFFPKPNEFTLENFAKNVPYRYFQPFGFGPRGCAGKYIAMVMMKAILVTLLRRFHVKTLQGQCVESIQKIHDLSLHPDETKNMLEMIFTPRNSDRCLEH
# Procedure, shortened: (§1)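 Aromatase source was lyophilized human placental microsomes, measured by tritiated water release. The substrate was 0.25 μM [1-³H]androstenedione (83% of the tritium in the β position), about 5 times the Km for this enzyme preparation. Inhibitor was tested at 0.25 μM or 1.25 μM with buffer and cofactors for 15 min. Ethyl acetate stopped the reaction.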
# Aromatase [2] = biological target: T1, Aromatase; test: Inhibition of Cytochrome P450 19A1 at 1.25 uM; procedure, shortened: as §1
compound,measurement,setting,value
C[C@]12CCC(=O)C=C1C[C@@H](Sc1ccccc1)[C@@H]1[C@@H]2CC[C@]2(C)C(=O)CC[C@@H]12,inhibition at 0.25 µM,Aromatase [1],62.7%
same,inhibition at 1.25 µM,Aromatase [2],66.8%
C[C@]12CCC(=O)C=C1C[C@@H](SCc1ccccc1)[C@@H]1[C@@H]2CC[C@]2(C)C(=O)CC[C@@H]12,inhibition at 0.25 µM,Aromatase [1],33.5%
same,inhibition at 1.25 µM,Aromatase [2],69.8%
COc1ccc(S[C@@H]2CC3=CC(=O)CC[C@]3(C)[C@H]3CC[C@]4(C)C(=O)CC[C@H]4[C@H]23)cc1,inhibition at 0.25 µM,Aromatase [1],7.93%
same,inhibition at 1.25 µM,Aromatase [2],36.7%
C[C@]12CCC(=O)C=C1C[C@@H](Sc1ccc(N)cc1)[C@@H]1[C@@H]2CC[C@]2(C)C(=O)CC[C@@H]12,inhibition at 0.25 µM,Aromatase [1],51.6%
same,inhibition at 1.25 µM,Aromatase [2],85%
C[C@]12CCC(=O)C=C1C[C@@H](SC1CCCCC1)[C@@H]1[C@@H]2CC[C@]2(C)C(=O)CC[C@@H]12,inhibition at 0.25 µM,Aromatase [1],18.5%
same,inhibition at 1.25 µM,Aromatase [2],32.2%
CCN(CC)c1ccc(S[C@@H]2CC3=CC(=O)CC[C@]3(C)[C@H]3CC[C@]4(C)C(=O)CC[C@H]4[C@H]23)cc1,inhibition at 0.25 µM,Aromatase [1],11.7%
same,inhibition at 1.25 µM,Aromatase [2],53.2%
C[C@]12CCC(=O)C=C1C[C@@H](Sc1cccc(N)c1)[C@@H]1[C@@H]2CC[C@]2(C)C(=O)CC[C@@H]12,inhibition at 0.25 µM,Aromatase [1],39.9%
same,inhibition at 1.25 µM,Aromatase [2],73.3%
C[C@]12CCC(=O)C=C1C[C@@H](Sc1ccc(F)cc1)[C@@H]1[C@@H]2CC[C@]2(C)C(=O)CC[C@@H]12,inhibition at 0.25 µM,Aromatase [1],55.3%
same,inhibition at 1.25 µM,Aromatase [2],74.1%
C[C@]12CCC(=O)C=C1C[C@@H](Sc1ccc(Cl)cc1)[C@@H]1[C@@H]2CC[C@]2(C)C(=O)CC[C@@H]12,inhibition at 0.25 µM,Aromatase [1],56.5%
same,inhibition at 1.25 µM,Aromatase [2],83.4%
CC(=O)c1ccc(S[C@@H]2CC3=CC(=O)CC[C@]3(C)[C@H]3CC[C@]4(C)C(=O)CC[C@H]4[C@H]23)cc1,inhibition at 0.25 µM,Aromatase [1],55.7%
same,inhibition at 1.25 µM,Aromatase [2],84.4%
C[C@]12CCC(=O)C=C1C[C@@H](Sc1ccc(Br)cc1)[C@@H]1[C@@H]2CC[C@]2(C)C(=O)CC[C@@H]12,inhibition at 0.25 µM,Aromatase [1],47.3%
same,inhibition at 1.25 µM,Aromatase [2],80.8%
C[C@]12CCC(=O)C=C1C[C@@H](Sc1ccc(I)cc1)[C@@H]1[C@@H]2CC[C@]2(C)C(=O)CC[C@@H]12,inhibition at 0.25 µM,Aromatase [1],45%
same,inhibition at 1.25 µM,Aromatase [2],83.7%
Cc1ccc(S[C@@H]2CC3=CC(=O)CC[C@]3(C)[C@H]3CC[C@]4(C)C(=O)CC[C@H]4[C@H]23)cc1,inhibition at 0.25 µM,Aromatase [1],7.83%
same,inhibition at 1.25 µM,Aromatase [2],24.9%

# — ChEMBL document CHEMBL1123018, “7 alpha-substituted derivatives of androstenedione as inhibitors of estrogen biosynthesis” (J Med Chem, 1985)
